In ChEMBL document CHEMBL2069204, “N-1-Alkyl-2-oxo-2-aryl amides as novel antagonists of the TRPA1 receptor” (Bioorg Med Chem Lett, 2012):
Converted amounts (≈) assume the structure as drawn. The source made the active and inactive calls. The rule behind the calls is not given here.

Assays:
[1] = target: T1, Transient receptor potential cation channel subfamily A member 1 (Homo sapiens, UniProt O75762); experiment: Antagonist activity at human TRPA1 expressed in HEK293 cells assessed as inhibition of Zn2+-induced intracellular calcium flux by FLIPR assay; format: functional, cell-based
T1 sequence (O75762 whole entry): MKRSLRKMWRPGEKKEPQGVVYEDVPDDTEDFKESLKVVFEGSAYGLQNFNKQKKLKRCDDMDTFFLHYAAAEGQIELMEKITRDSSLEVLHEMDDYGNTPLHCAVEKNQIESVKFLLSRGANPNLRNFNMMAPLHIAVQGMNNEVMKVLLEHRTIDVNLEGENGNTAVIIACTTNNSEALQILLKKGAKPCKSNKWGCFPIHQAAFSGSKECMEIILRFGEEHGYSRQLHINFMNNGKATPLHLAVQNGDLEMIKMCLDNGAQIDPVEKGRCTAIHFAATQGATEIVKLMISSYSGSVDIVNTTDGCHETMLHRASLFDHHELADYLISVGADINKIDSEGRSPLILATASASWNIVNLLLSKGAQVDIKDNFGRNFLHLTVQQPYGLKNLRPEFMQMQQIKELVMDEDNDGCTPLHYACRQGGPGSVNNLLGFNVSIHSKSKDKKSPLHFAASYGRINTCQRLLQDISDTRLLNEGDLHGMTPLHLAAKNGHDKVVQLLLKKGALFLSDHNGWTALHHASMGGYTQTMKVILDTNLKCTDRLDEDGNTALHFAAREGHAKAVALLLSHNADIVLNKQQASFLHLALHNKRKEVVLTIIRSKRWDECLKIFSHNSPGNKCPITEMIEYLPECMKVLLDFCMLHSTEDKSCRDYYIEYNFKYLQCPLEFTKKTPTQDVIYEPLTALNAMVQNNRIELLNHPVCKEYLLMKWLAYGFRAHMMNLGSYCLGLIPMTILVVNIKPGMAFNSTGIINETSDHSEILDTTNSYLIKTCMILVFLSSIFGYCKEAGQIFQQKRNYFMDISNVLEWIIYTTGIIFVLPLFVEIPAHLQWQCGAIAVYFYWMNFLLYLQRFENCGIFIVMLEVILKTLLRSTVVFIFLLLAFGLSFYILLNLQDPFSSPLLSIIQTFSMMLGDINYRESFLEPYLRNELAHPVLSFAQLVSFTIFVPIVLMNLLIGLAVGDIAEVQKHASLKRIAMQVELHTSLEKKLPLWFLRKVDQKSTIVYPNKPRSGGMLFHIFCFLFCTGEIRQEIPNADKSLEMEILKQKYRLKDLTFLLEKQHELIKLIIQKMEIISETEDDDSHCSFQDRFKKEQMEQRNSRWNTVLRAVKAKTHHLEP
Outline: (§1)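 Fluorescence-based TRPA1 antagonist assay with the agonist as the stimulus: Ca2+ for line 1 and Zn2+ for line 2. Results are reported as pIC50. Compounds with pIC50 > 5 were checked by automated electrophysiology on IonWorks to exclude autofluorescence artefacts. The IC50s from the two agonist formats were pooled and treated as one data set.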

[2] = target: T1, Transient receptor potential cation channel subfamily A member 1; experiment: Antagonist activity at human TRPA1 expressed in HEK293 cells assessed as inhibition of Ca2+-induced intracellular calcium flux by FLIPR assay; format: functional, cell-based; outline: as §1
[3] = Solubility of the compound in phosphate buffer at pH 7.4 by dried DMSO method; format: physicochemical
Outline: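 Measured by the 'dried DMSO' method in phosphate buffer at pH 7.4. Results are binned as low (<1–5 μM), medium (5–25 μM) or good (>25 μM).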

[4] = Metabolic stability in human microsomes assessed as glutathione adduct formation

| Compound | IC50 [1] | IC50 [2] | other results |
| --- | --- | --- | --- |
| CC(C)C(NC(=O)c1cnn(C(C)(C)C)c1C(F)(F)F)C(=O)c1ccc2nonc2c1 (stereo unspecified) | 398 nM | – | – |
| CC(C)C(NC(=O)c1ccccc1)C(=O)c1ccc(Cl)c(Cl)c1 (racemic) | – | 3.98 µM | – |
| CCCCCCCCCC(=O)NC(C(=O)c1ccc(C#N)cc1)C(C)C (stereo unspecified) | 1000 nM | 2 µM | – |
| CC(C)C(NC(=O)NCc1ccccc1)C(=O)c1ccc(C#N)cc1 (stereo unspecified) | – | – | pIC50 [1]: inactive; pIC50 [2]: inactive |
| CC(C)C(NC(=O)Nc1ccc(F)cc1)C(=O)c1ccc(C#N)cc1 (stereo unspecified) | – | – | pIC50 [1]: inactive; pIC50 [2]: inactive |
| CC(C)C(NC(=O)c1ccccc1)C(=O)c1ccccc1 (racemic) | – | – | pIC50 [1]: < 4.5; pIC50 [2]: inactive |
| CC(C)C(NC(=O)c1ccc(Cl)cc1Cl)C(=O)c1ccc(C#N)cc1 (stereo unspecified) | 2510 nM | 5.01 µM | – |
| CCCC(NC(=O)c1ccccc1)C(=O)c1ccc(Cl)cc1 (stereo unspecified) | – | – | pIC50 [1]: inactive; pIC50 [2]: inactive |
| CC(C)C(NC(=O)c1cnoc1C(C)(C)C)C(=O)c1ccc(C#N)cc1 (stereo unspecified) | 501 nM | 1 µM | – |
| CC(C)C(NC(=O)c1cc(Cl)ccc1F)C(=O)c1ccc(C#N)cc1 (stereo unspecified) | 2000 nM | – | pIC50 [2]: inactive |
| CC(C)C(C)(NC(=O)c1ccccc1)C(=O)c1ccc(Cl)cc1 (stereo unspecified) | – | 3.16 µM | pIC50 [1]: inactive |
| CC(C)C(NC(=O)c1ccccc1)C(=O)c1ccc(F)cc1 (racemic) | 7940 nM | 5.01 µM | – |
| CC(C)C(NC(=O)c1ccccc1)C(=O)c1ccc(C#N)cc1 (racemic) | – | 3.98 µM | solubility kinetic [3]: 150 µM (≈ 46 µg/mL) |
| Cc1noc(C(C)C)c1C(=O)NC(C(=O)c1ccc(C#N)c(F)c1)C(C)(C)C (stereo unspecified) | 200 nM | – | solubility kinetic [3]: 80 µM (≈ 30.8 µg/mL) |
| CC(C)C(NC(=O)c1ccc(Cl)cc1)C(=O)c1ccc(C#N)cc1 (stereo unspecified) | – | 0.398 µM | – |
| CC(C)C(NC(=O)OC(C)(C)C)C(=O)c1ccc(Cl)cn1 (stereo unspecified) | 15800 nM | 5.01 µM | – |
| CC(C)C(NC(=O)c1ccccc1)C(=O)c1ccc(N)cc1 (racemic) | – | – | pIC50 [1]: inactive; pIC50 [2]: inactive |
| Cc1noc(C(C)C)c1C(=O)NC1C(=O)c2ccc(Cl)cc2CC1(C)C (stereo unspecified) | – | – | pIC50 [1]: inactive |
| CC(C)C(NC(=O)c1cc(Cl)ccc1C(F)(F)F)C(=O)c1ccc([N+](=O)[O-])cc1 (stereo unspecified) | 10 nM | – | solubility kinetic [3]: < 1 µM |
| CC(C)C(NC(=O)c1ccccc1)C(=O)c1ccc(Cl)cc1 (racemic) | 1260 nM | 2.51 µM | – |
| CC(C)C(NC(=O)N(C)C(C)(C)C)C(=O)c1ccc(C#N)cc1 (stereo unspecified) | – | 3.98 µM | – |
| Cc1noc(-c2ccccc2)c1C(=O)NC(C(=O)c1ccc(C#N)cc1)C(C)C (stereo unspecified) | 3980 nM | 7.94 µM | – |
| CC(C)C(NC(=O)N(C)C(C)(C)C)C(=O)c1ccc(Cl)cc1 (stereo unspecified) | 631 nM | 0.251 µM | – |

| Compound | IC50 [1] | IC50 [2] | other results |
| --- | --- | --- | --- |
| CC(C)C(NC(=O)c1ccccc1)C(=O)c1ccc(S(C)(=O)=O)cc1 (racemic) | – | – | pIC50 [1]: inactive; pIC50 [2]: inactive |
| CC(C)C(NC(=O)N1CCc2ccccc2C1)C(=O)c1ccc(C#N)cc1 (stereo unspecified) | 5010 nM | 5.01 µM | Stability [4]: Unstable |
| CC(C)C(NC(=O)c1ccccc1)C(=O)c1ccc(Cl)cc1 (single isomer, unassigned; isomer 1) | 398 nM | 1 µM | – |
| CC(C)(C)C(NC(=O)c1ccccc1)C(=O)c1ccc(Cl)cc1 (stereo unspecified) | 398 nM | 1 µM | – |
| CC(C)C(NC(=O)c1ccccc1)C(=O)c1ccc(Br)cc1 (racemic) | 1260 nM | 7.94 µM | – |
| O=C(NC1(C(=O)c2ccc(Cl)cc2)CCC1)c1ccccc1 | – | – | pIC50 [1]: inactive; pIC50 [2]: inactive |
| O=C(CNC(=O)c1ccccc1)c1ccc(Cl)cc1 | – | – | pIC50 [1]: inactive; pIC50 [2]: inactive |
| C=CCN(CC=C)c1ccc(C(=O)C(NC(=O)c2ccccc2)C(C)C)cc1 (racemic) | – | – | pIC50 [1]: < 4.5; pIC50 [2]: inactive |
| CC(C)C(NC(=O)NC(C)(C)C)C(=O)c1ccc(Cl)cc1 (stereo unspecified) | 2510 nM | 2 µM | – |
| CC(C)C(NC(=O)c1ccccc1)C(=O)c1cccc(Cl)c1 (racemic) | – | – | pIC50 [1]: < 4.5; pIC50 [2]: inactive |
| O=C(NC(C(=O)c1ccc(Cl)cc1)C1CC1)c1ccccc1 (stereo unspecified) | 2000 nM | 2 µM | – |
| COc1ccc(C(=O)NC(C(=O)c2ccc(C#N)cc2)C(C)C)cc1 (stereo unspecified) | 6310 nM | 12.6 µM | – |
| CC(C)C(NC(=O)c1ccc(Cl)cc1F)C(=O)c1ccc(C#N)cc1 (stereo unspecified) | 3980 nM | 3.16 µM | – |
| CC(C)C(NC(=O)c1ccccc1)C(=O)c1ccc(Cl)cc1 (single isomer, unassigned; isomer 2) | – | – | pIC50 [1]: inactive; pIC50 [2]: inactive |
| CC(C)C(NC(=O)c1cc(C(F)(F)F)ccc1Cl)C(=O)c1ccc(C#N)cc1 (stereo unspecified) | 316 nM | 0.398 µM | – |
| Cc1noc(C(C)C)c1C(=O)NC(C(=O)c1ccc(C#N)cc1)C(C)C (stereo unspecified) | 2000 nM | 1.58 µM | – |
| CC(C)C(NC(=O)c1cc2ccccc2n1C)C(=O)c1ccc(C#N)cc1 (stereo unspecified) | 1580 nM | 3.98 µM | – |
| CC(C)C(NC(=O)OC(C)(C)C)C(=O)c1ccc(C#N)c(F)c1 (stereo unspecified) | 2000 nM | 1.26 µM | – |
| CC(C)C(NC(=O)c1ccccc1C(F)(F)F)C(=O)c1ccc(C#N)cc1 (stereo unspecified) | 5010 nM | 3.16 µM | – |
| CC(C)C(NC(=O)c1ccccc1)C(=O)c1ccc([N+](=O)[O-])cc1 (racemic) | 251 nM | 0.316 µM | – |
| CC(C)C(NC(=O)OC(C)(C)C)C(=O)c1ccc(C#N)cc1 (stereo unspecified) | 2510 nM | 6.31 µM | – |
| CC(C)C(NC(=O)OC(C)(C)C)C(=O)c1ccc(Cl)cc1 (stereo unspecified) | 794 nM | 1 µM | – |
